Source: ChEMBL document CHEMBL3351600, “Sulfur, selenium and tellurium pseudopeptides: synthesis and biological evaluation” (Bioorg Med Chem, 2014)

Columns and labels:
[1] = Growth inhibition of human SF295 cells after 48 hrs; format: functional; conditions: SF-295, 48 h
How it was run: (§1)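 NCI-60 human tumour cell line panel screen run at the US National Cancer Institute under its standard cytotoxicity protocol. It covers leukaemia, NSCLC, colon, CNS, melanoma, ovarian, renal, prostate and breast lines. An initial single-dose test was followed by five-dose testing with 48 h compound exposure.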

IGROV-1 = experiment: Growth inhibition of human IGROV1 cells after 48 hrs; format: functional; conditions: IGROV-1, 48 h; how it was run: as §1
786-0 = experiment: Growth inhibition of human 786-0 cells after 48 hrs; format: functional; conditions: 786-0, 48 h; how it was run: as §1
Malme-3M = experiment: Growth inhibition of human MALME-3M cells after 48 hrs; format: functional; how it was run: as §1
Staphylococcus aureus = experiment: Antimicrobial activity against Staphylococcus aureus assessed as inhibition at 20 ug/6 mm disk after 1 to 2 days by agar diffusion assay; format: functional
How it was run: (§2)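 Standard agar diffusion: 6-mm paper disks loaded with 20 µg of compound were placed on inoculated plates. Inhibition-zone diameter (mm) was read after 1 and 2 days of growth.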

[2] = Growth inhibition of human NCI-ADR-RES cells after 48 hrs; format: functional; how it was run: as §1
[3] = Octanol-water partition coefficient, log P of the compound by HPLC analysis; format: physicochemical
How it was run: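 Lipophilicity was measured by reversed-phase HPLC on a Nucleosil C18 column with isocratic water/methanol (3:1) at 0.5 ml/min and UV detection at 230 and 245 nm. Dead time was set with thiourea (t0 0.728 min). Retention factor was k = (tR − t0)/t0, and log P came from a calibration against at least six reference compounds.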

K562 = experiment: Growth inhibition of human K562 cells after 48 hrs; format: functional; conditions: K562, 48 h; how it was run: as §1
SK-OV-3 = experiment: Growth inhibition of human SKOV3 cells after 48 hrs; format: functional; conditions: SK-OV-3, 48 h
How it was run: (§3)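 Run by the NCI 58-cell-line screen under its standard cytotoxicity protocol. Compounds were first tested at a single dose, then at five doses. Cells were exposed to compound for 48 h.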

[4] = Growth inhibition of human LOXIMVI cells after 48 hrs; format: functional; conditions: LOX IMVI; how it was run: as §1
Candida albicans = experiment: Antimicrobial activity against Candida albicans assessed as inhibition at 20 ug/6 mm disk after 1 to 2 days by agar diffusion assay; format: functional; how it was run: as §2
[5] = Growth inhibition of human OVCAR3 cells after 48 hrs; format: functional; conditions: OVCAR-3, 48 h; how it was run: as §1
NCI-H226 = experiment: Growth inhibition of human NCI-H226 cells after 48 hrs; format: functional; conditions: NCI-H226, 48 h; how it was run: as §1
[6] = Growth inhibition of human HCC2998 cells after 48 hrs; format: functional; conditions: HCC 2998, 48 h; how it was run: as §1
A498 = experiment: Growth inhibition of human A498 cells after 48 hrs; format: functional; conditions: A498, 48 h; how it was run: as §1
SNB-75 = experiment: Growth inhibition of human SNB75 cells after 48 hrs; format: functional; conditions: SNB-75, 48 h; how it was run: as §3
SNB-19 = experiment: Growth inhibition of human SNB19 cells after 48 hrs; format: functional; conditions: SNB-19, 48 h; how it was run: as §3
A-431 = experiment: Cytotoxicity against human A431 cells assessed as cell viability after 24 hrs incubation by MTT assay; format: functional, cell-based; conditions: A-431, 24 h
How it was run: (§4)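 Cell lines came from DSMZ; primary human fibroblasts served as non-cancer controls. Cells were grown in medium with 10% FCS, seeded at 50,000 cells/ml, and grown 2 days at 37 °C, 10% CO2. Serial dilutions were then added for 24 h. MTT (final 0.5 mg/ml) was added for 2 h. Formazan was pelleted, PBS-washed, dissolved in isopropanol/0.4% HCl and read at 590 nm. Two parallel experiments were run. IC50 was taken as the concentration giving 50% of untreated-control absorbance.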

T47D = experiment: Growth inhibition of human T47D cells after 48 hrs; format: functional; how it was run: as §3
[7] = Cytotoxicity against human fibroblasts assessed as cell viability after 24 hrs incubation by MTT assay; format: cell-based; conditions: Fibroblast; how it was run: as §4
HT-29 = experiment: Growth inhibition of human HT-29 cells after 48 hrs; format: functional; conditions: HT-29, 48 h; how it was run: as §1
ACHN = experiment: Growth inhibition of human ACHN cells after 48 hrs; format: functional; how it was run: as §1
[8] = Growth inhibition of human HOP92 cells after 48 hrs; format: functional; conditions: HOP-92, 48 h; how it was run: as §1
[9] = Growth inhibition of human OVCAR4 cells after 48 hrs; format: functional; conditions: OVCAR-4, 48 h; how it was run: as §1
[10] = Growth inhibition of human BT549 cells after 48 hrs; format: functional; conditions: BT-549, 48 h; how it was run: as §1
TK-10 = experiment: Growth inhibition of human TK10 cells after 48 hrs; format: functional; conditions: TK-10, 48 h; how it was run: as §3
[11] = Growth inhibition of human Hs 578T cells after 48 hrs; format: functional; how it was run: as §1
NCI-H522 = experiment: Growth inhibition of human NCI-H522 cells after 48 hrs; format: functional; conditions: NCI-H522, 48 h; how it was run: as §1
[12] = Growth inhibition of human RXF393 cells after 48 hrs; format: functional; conditions: RXF 393, 48 h; how it was run: as §1
[13] = Growth inhibition of human SF539 cells after 48 hrs; format: functional; conditions: SF-539, 48 h; how it was run: as §1
SK-MEL-5 = experiment: Growth inhibition of human SK-MEL-5 cells after 48 hrs; format: functional; conditions: SK-MEL-5, 48 h; how it was run: as §3
[14] = Growth inhibition of human EKVX cells after 48 hrs; format: functional; how it was run: as §1
[15] = read-out: pLC50 (the source's name) (converted)

`COc1ccc(N(CC(=O)NCCC[Te]c2ccccc2)C(=O)c2ccccc2)cc1` showed a GI50 [1] of 1.7 µM, a CC50 [1, 15] of over 100 µM and a TGI ([1]; read-out: pTGI (converted)) of 8.13 µM. The GI50 (IGROV-1) was 2.88 µM, the CC50 (IGROV-1; [15]) was 55 µM and the TGI (IGROV-1; read-out: pTGI (converted)) was 8.32 µM. It also gave a GI50 (786-0) of 5.13 µM, an LC50 (786-0) of 64.6 µM and a TGI (786-0; read-out: pTGI (converted)) of 19.5 µM. For the same molecule, the GI50 (Malme-3M) was 16.6 µM, the CC50 (Malme-3M; [15]) was 72.4 µM and the TGI (Malme-3M; read-out: pTGI (converted)) was 34.7 µM. The “diameter of the inhibition zone (DIZ)” value (Staphylococcus aureus) was 12 mm, the GI50 [2] was 3.24 µM and the LC50 [2] was over 100 µM. The TGI ([2]; read-out: pTGI (converted)) was 10.7 µM, the logP [3] was 1.72 and the GI50 (K562) was 5.13 µM. It also gave a CC50 (K562; [15]) of over 100 µM, a TGI (K562; read-out: pTGI (converted)) of over 100 µM and a GI50 (SK-OV-3) of 2.57 µM. For the same molecule, the CC50 (SK-OV-3; [15]) was 35.5 µM, the TGI (SK-OV-3; read-out: pTGI (converted)) was 6.03 µM and the GI50 [4] was 3.72 µM. For the same molecule, the LC50 [4] was 100 µM, the TGI ([4]; read-out: pTGI (converted)) was 14.1 µM and the “diameter of the inhibition zone (DIZ)” value (Candida albicans) was 0 mm. For the same molecule, the GI50 [5] was 5.75 µM, the CC50 [5, 15] was 56.2 µM and the TGI ([5]; read-out: pTGI (converted)) was 20 µM. It also gave a GI50 (NCI-H226) of 2.63 µM, a CC50 (NCI-H226; [15]) of 100 µM and a TGI (NCI-H226; read-out: pTGI (converted)) of 7.24 µM. It also gave a GI50 [6] of 3.02 µM, a CC50 [6, 15] of 36.3 µM and a TGI ([6]; read-out: pTGI (converted)) of 8.13 µM. For the same molecule, the GI50 (A498) was 2.19 µM, the LC50 (A498) was 25.1 µM and the TGI (A498; read-out: pTGI (converted)) was 5.37 µM. The GI50 (SNB-75) was 2.57 µM, the CC50 (SNB-75; [15]) was 39.8 µM and the TGI (SNB-75; read-out: pTGI (converted)) was 9.55 µM. The GI50 (SNB-19) was 4.07 µM, the CC50 (SNB-19; [15]) was over 100 µM and the TGI (SNB-19; read-out: pTGI (converted)) was 58.9 µM. For the same molecule, the IC50 (A-431) was 5 µM, the GI50 (T47D) was 3.39 µM and the LC50 (T47D) was over 100 µM. For the same molecule, the TGI (T47D; read-out: pTGI (converted)) was 21.4 µM, the IC50 [7] was 7.5 µM and the GI50 (HT-29) was 3.8 µM. It also gave a CC50 (HT-29; [15]) of over 100 µM, a TGI (HT-29; read-out: pTGI (converted)) of over 100 µM and a GI50 (ACHN) of 3.16 µM. The LC50 (ACHN) was 39.8 µM, the TGI (ACHN; read-out: pTGI (converted)) was 9.55 µM and the GI50 [8] was 4.07 µM. It also gave a CC50 [8, 15] of 69.2 µM, a TGI ([8]; read-out: pTGI (converted)) of 10 µM and a GI50 [9] of 12 µM. It also gave an LC50 [9] of 53.7 µM, a TGI ([9]; read-out: pTGI (converted)) of 25.1 µM and a GI50 [10] of 2.4 µM. For the same molecule, the LC50 (concentration killing 50% of cells) [10] was over 100 µM, the TGI ([10]; read-out: pTGI (converted)) was 8.71 µM and the GI50 (TK-10) was 3.89 µM. The LC50 (TK-10) was 69.2 µM, the TGI (TK-10; read-out: pTGI (converted)) was 11.5 µM and the LC50 [11] was over 100 µM. For the same molecule, the GI50 (NCI-H522) was 3.09 µM, the CC50 (NCI-H522; [15]) was 53.7 µM and the TGI (NCI-H522; read-out: pTGI (converted)) was 8.71 µM. It also gave a GI50 [12] of 12 µM, an LC50 [12] of 75.9 µM and a TGI ([12]; read-out: pTGI (converted)) of 30.2 µM. The GI50 [13] was 2.29 µM, the CC50 [13, 15] was 28.8 µM and the TGI ([13]; read-out: pTGI (converted)) was 6.03 µM. For the same molecule, the GI50 (SK-MEL-5) was 2.4 µM, the CC50 (SK-MEL-5; [15]) was 24.5 µM and the TGI (SK-MEL-5; read-out: pTGI (converted)) was 6.03 µM. The GI50 [14] was 4.07 µM, the CC50 [14, 15] was over 100 µM and the TGI ([14]; read-out: pTGI (converted)) was 5.25 µM.
